Published values of several laboratories.
Compare with care: the assays were run in different laboratories.
Observed: enzyme activity
Action: inhibitor
PDGFRA: Platelet-derived growth factor receptor alpha (PDGFRA, Homo sapiens, UniProt P16234)

`COc1cc2ncnc(Nc3ccc(Oc4ccccc4)cc3C)c2cc1OC` gave an inhibition of -1% (Platelet-derived growth factor receptor alpha (PDGFRA, Homo sapiens, UniProt P16234, D842V); 1 µM).
`CNC(=O)c1cc2c(Oc3ccc(NC(=O)C4(C(=O)Nc5ccc(F)cc5)CC4)cc3)ccnc2cc1OC` gave an inhibition of 71% (PDGFRA; radiometric; 1 µM).
`COc1cc(-c2cc(-c3ccc(N4CCNCC4)cc3)cnc2N)cc(OC)c1OC` gave an inhibition of 2% (Platelet-derived growth factor receptor alpha (PDGFRA, Homo sapiens, UniProt P16234, T674I); 0.1 µM).
The inhibition of `CC/C(=N\NC(=O)NCc1cccc(O)c1)c1ccc(O)c(C)c1O` is reported as 6.7% (PDGFRA; 0.1 µM).
With `CNC(=O)c1cc(Oc2ccc(NC(=O)Nc3ccc(Cl)c(C(F)(F)F)c3)cc2)ccn1` the inhibition was 35% (PDGFRA; 0.3 µM).
With `COc1cc2nccc(Oc3ccc(NC(=O)c4c5n(n(-c6ccc(F)cc6)c4=O)CCCC5)cc3)c2cc1OC` the inhibition was 30% (PDGFRA; 0.1 µM).
With `COc1cc2ncnc(Nc3ccc(Oc4ccccc4)c(C)c3C)c2cc1OC` the inhibition was 6% (PDGFRA; 1 µM).
`CNCc1ccc(-c2cc(-c3nc(-c4ccc(S(=O)(=O)C(C)C)cc4)cnc3N)on2)cc1` has an inhibition of 9% (PDGFRA; 2 µM).
For `CS(=O)(=O)Nc1cccc(-c2csc(NC(=O)CSc3nc4nccnc4c(=O)n3CCc3ccccc3)n2)c1`, the inhibition was 5% (PDGFRA; 10 µM).
